target: T1, Replicase polyprotein 1ab (Severe acute respiratory syndrome coronavirus 2, UniProt P0DTD1); experiment: Inhibition of SARS-CoV-2 RdRp transfected in human HEK293T cells cotransfected nsp12; type: cell-based; details: not given
How it was run: (§1)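 HEK293T cells were co-transfected with CoV-Gluc reporter plus C-terminally flag-tagged codon-optimized nsp12, nsp7 and nsp8 plasmids (1:10:30:30). After 12 h, cells were re-seeded in 96-well plates at 10^4/well and treated with serially diluted compound. Gaussia luciferase activity in supernatants gave dose-response IC50. Triplicate assays, mean ± SD.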

Point of comparison: `CN(Cc1ccccc1)C(=O)CSc1c[nH]c2ccccc12`, IC50 4.55 µM. Against it:
- COc1ccccc1CNC(=O)CSc1c[nH]c2c(-c3ccccc3)cccc12 — 2.8-fold lower, 1.65 µM
- O=C(CSc1c[nH]c2cccc(Br)c12)N(Cc1ccccc1)Cc1ccccc1 — within 1.5-fold, 3.76 µM
- O=C(CSc1c[nH]c2ccccc12)N(Cc1ccccc1)Cc1ccccc1 — within 1.5-fold, 3.35 µM
- CCOc1ccccc1CN(OC)C(=O)CSc1c[nH]c2cccc(Br)c12 — 4.1-fold lower, 1.11 µM

target: T1, Replicase polyprotein 1ab; experiment: Inhibition of SARS-CoV-2 RdRp transfected in human HEK293T cells cotransfected nsp12 along with nsp14 and nsp10; type: cell-based; details: not given
How it was run: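 HEK293T cell-based Gaussia luciferase RdRp reporter assay. Cells were co-transfected with CoV-Gluc, nsp12, nsp7, nsp8, nsp10 and nsp14 plasmids (1:10:30:30:25:25) so that the nsp14/nsp10 exoribonuclease was present. Gluc activity was measured after compound treatment.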

Point of comparison: `O=C(CSc1c[nH]c2ccccc12)N(Cc1ccccc1)Cc1ccccc1`, IC50 4.01 µM. Against it:
- COc1ccccc1CNC(=O)CSc1c[nH]c2c(-c3ccccc3)cccc12 — 1.8-fold lower, 2.18 µM
- CN(Cc1ccccc1)C(=O)CSc1c[nH]c2ccccc12 — within 1.5-fold, 5.37 µM
- O=C(CSc1c[nH]c2cccc(Br)c12)N(Cc1ccccc1)Cc1ccccc1 — within 1.5-fold, 3.85 µM
- CCOc1ccccc1CN(OC)C(=O)CSc1c[nH]c2cccc(Br)c12 — 2.1-fold lower, 1.89 µM

tested on: HEK293T; experiment: Ratio of IC50 for inhibition of SARS-CoV-2 RdRp transfected in human HEK293T cells cotransfected nsp12 along with nsp14/nsp10 to IC50 for inhibition of SARS-CoV-2 RdRp transfected in human HEK293T cells cotransfected with nsp12; type: cell-based; details: Severe acute respiratory syndrome coronavirus 2; call rule not given here

Point of comparison: `O=C(CSc1c[nH]c2cccc(Br)c12)N(Cc1ccccc1)Cc1ccccc1`, Ratio IC50 1.02. Against it:
- COc1ccccc1CNC(=O)CSc1c[nH]c2c(-c3ccccc3)cccc12 — higher, 1.32
- CN(Cc1ccccc1)C(=O)CSc1c[nH]c2ccccc12 — higher, 1.18
- O=C(CSc1c[nH]c2ccccc12)N(Cc1ccccc1)Cc1ccccc1 — higher, 1.2
- CCOc1ccccc1CN(OC)C(=O)CSc1c[nH]c2cccc(Br)c12 — higher, 1.7

target: T1, Replicase polyprotein 1ab; experiment: (§2) Inhibition of SARS-CoV-2 RdRp transfected in human HEK293T cells cotransfected with Cov-Gluc by Gaussia luciferase reporter gene method; type: cell-based; details: hek293t; how it was run: as §1

With `Cn1cc(SCC(=O)NCc2ccc(C(F)(F)F)cc2)c2ccccc21` the IC50 was “Not Active”.

same assay, conditions: read-out: IC50

Point of comparison: `O=C(CSc1c[nH]c2cc(Br)ccc12)NCc1ccc(Cl)c(Cl)c1`, IC50 8.71 µM. Against it:
- CN(C)CCOc1ccc(CNC(=O)CSc2cn(C)c3ccccc23)cc1 — within 1.5-fold, 8.91 µM
- COc1ccccc1CNC(=O)CSc1c[nH]c2cccc(Br)c12 — the same, 8.71 µM
- O=C(CSc1c[nH]c2ccc(Br)cc12)NCc1ccc(Cl)c(Cl)c1 — within 1.5-fold, 9.77 µM
- CN(Cc1ccccc1)C(=O)CSc1c[nH]c2c(Br)cccc12 — 2.4-fold higher, 20.9 µM
- CN(Cc1ccccc1)C(=O)CSc1c[nH]c2cccc(Br)c12 — 1.8-fold lower, 4.73 µM
- COc1ccccc1CNC(=O)CSc1cn(C)c2ccccc12 — within 1.5-fold, 9.82 µM
- CN(C)CCOc1ccc(CNC(=O)CSc2c[nH]c3ccccc23)cc1 — within 1.5-fold, 9.08 µM
- O=C(CSc1c[nH]c2cccc(Br)c12)NCc1ccc(Cl)c(Cl)c1 — within 1.5-fold, 7.21 µM
- Cn1cc(SCC(=O)N(Cc2ccccc2)Cc2ccccc2)c2ccccc21 — within 1.5-fold, 12.3 µM
- Cn1cc(SCC(=O)NCc2ccccc2)c2ccccc21 — 3.1-fold higher, 26.9 µM
- O=C(CSc1c[nH]c2ccccc12)NCc1ccc(C(F)(F)F)cc1 — within 1.5-fold, 7.94 µM
- COc1ccccc1CNC(=O)CSc1c[nH]c2cc(Br)ccc12 — within 1.5-fold, 10 µM
- COc1ccccc1CN(C)C(=O)CSc1c[nH]c2ccccc12 — within 1.5-fold, 7.64 µM
- COc1ccccc1CNC(=O)CSc1c[nH]c2c(Br)cccc12 — within 1.5-fold, 7.08 µM
- COc1ccccc1CNC(=O)CSc1c[nH]c2ccc(Br)cc12 — within 1.5-fold, 10.7 µM
- O=C(CSc1c[nH]c2c(Br)cccc12)N(Cc1ccccc1)Cc1ccccc1 — within 1.5-fold, 7.08 µM
- C[C@@H](NC(=O)CSc1c[nH]c2ccccc12)c1ccccc1 — within 1.5-fold, 6.68 µM
- Cn1cc(SCC(=O)NCc2ccc(Cl)c(Cl)c2)c2ccccc21 — within 1.5-fold, 7.5 µM
- O=C(CSc1c[nH]c2ccccc12)NCc1ccccc1 — within 1.5-fold, 6.81 µM
- O=C(CSc1c[nH]c2c(Br)cccc12)NCc1ccc(Cl)c(Cl)c1 — 1.9-fold lower, 4.55 µM

target: Replicase polyprotein 1ab (Severe acute respiratory syndrome coronavirus 2) (UniProt P0DTD1); experiment: as §2; type: cell-based; details: not given; how it was run: as §1

For `COc1ccccc1CNC(=O)CSc1c[nH]c2c(-c3ccccc3)cccc12`, the inhibition was “Dose-Dependent Effect”.
In the case of `CN(Cc1ccccc1)C(=O)CSc1c[nH]c2ccccc12`, the inhibition is reported as “Dose-Dependent Effect”.
With `O=C(CSc1c[nH]c2cccc(Br)c12)N(Cc1ccccc1)Cc1ccccc1` the inhibition was “Dose-Dependent Effect”.
With `O=C(CSc1c[nH]c2ccccc12)N(Cc1ccccc1)Cc1ccccc1` the inhibition was “Dose-Dependent Effect”.
With `CCOc1ccccc1CN(OC)C(=O)CSc1c[nH]c2cccc(Br)c12` the inhibition was “Dose-Dependent Effect”.

target: Replicase polyprotein 1ab (Severe acute respiratory syndrome coronavirus 2) (UniProt P0DTD1); experiment: Inhibition of SARS-CoV-2 RdRp transfected in HEK293T cells cotransfected with CoV-Gluc assessed as decrease in plus and minus strand-Gluc RNA levels incubated for 24 hrs by qRT-PCR analysis; type: cell-based; details: dose 5-10 µM
How it was run: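 HEK293T cells were transfected with CoV-Gluc, nsp12, nsp7 and nsp8 plasmids (1:10:30:30). At 6 h post-transfection, medium was replaced with fresh medium containing compound, and cells were cultured a further 24 h. Total cellular RNA was extracted and CoV-Gluc RNA quantified by real-time qRT-PCR.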

For `COc1ccccc1CNC(=O)CSc1c[nH]c2c(-c3ccccc3)cccc12`, the inhibition was “Dose-Dependent Effect”.
For `CN(Cc1ccccc1)C(=O)CSc1c[nH]c2ccccc12`, the inhibition was “Dose-Dependent Effect”.
For `O=C(CSc1c[nH]c2cccc(Br)c12)N(Cc1ccccc1)Cc1ccccc1`, the inhibition was “Dose-Dependent Effect”.
With `O=C(CSc1c[nH]c2ccccc12)N(Cc1ccccc1)Cc1ccccc1` the inhibition was “Dose-Dependent Effect”.
In the case of `CCOc1ccccc1CN(OC)C(=O)CSc1c[nH]c2cccc(Br)c12`, the inhibition is reported as “Dose-Dependent Effect”.
In the case of `CCC(CC)COC(=O)[C@H](C)N[P@](=O)(OC[C@H]1O[C@@](C#N)(c2ccc3c(N)ncnn23)[C@H](O)[C@@H]1O)Oc1ccccc1`, the inhibition is reported as “Dose-Dependent Effect”.

tested on: HEK-293T; experiment: (§3) Cytotoxicity against human HEK293T cells assessed as reduction in cell viability incubated for 24 hrs by CCK8 assay; type: cell-based; details: hek-293t, 24 h
How it was run: (§4)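 HEK293T cells in 96-well plates were exposed to compound at 0.78–100 μM for 24 h. CCK-8 reagent was then added for 1 h at 37 °C and OD450 read. Viability was normalised to DMSO-only cells to give CC50. Triplicate assays, mean ± SD.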

Point of comparison: `O=C(CSc1c[nH]c2cc(Br)ccc12)NCc1ccc(Cl)c(Cl)c1`, CC50 67.6 µM. Against it:
- CN(C)CCOc1ccc(CNC(=O)CSc2cn(C)c3ccccc23)cc1 — higher, > 100 µM
- COc1ccccc1CNC(=O)CSc1c[nH]c2c(-c3ccccc3)cccc12 — within 1.5-fold, 95.5 µM
- COc1ccccc1CNC(=O)CSc1c[nH]c2cccc(Br)c12 — higher, > 100 µM
- O=C(CSc1c[nH]c2ccc(Br)cc12)NCc1ccc(Cl)c(Cl)c1 — higher, > 100 µM
- CN(Cc1ccccc1)C(=O)CSc1c[nH]c2c(Br)cccc12 — within 1.5-fold, 52.5 µM
- CN(Cc1ccccc1)C(=O)CSc1c[nH]c2cccc(Br)c12 — 2.7-fold lower, 25.1 µM
- CN(Cc1ccccc1)C(=O)CSc1c[nH]c2ccccc12 — higher, > 100 µM
- COc1ccccc1CNC(=O)CSc1cn(C)c2ccccc12 — higher, > 100 µM
- CN(C)CCOc1ccc(CNC(=O)CSc2c[nH]c3ccccc23)cc1 — higher, > 100 µM
- O=C(CSc1c[nH]c2cccc(Br)c12)NCc1ccc(Cl)c(Cl)c1 — higher, > 100 µM
- Cn1cc(SCC(=O)N(Cc2ccccc2)Cc2ccccc2)c2ccccc21 — within 1.5-fold, 91.2 µM
- Cn1cc(SCC(=O)NCc2ccc(C(F)(F)F)cc2)c2ccccc21 — higher, > 100 µM
- Cn1cc(SCC(=O)NCc2ccccc2)c2ccccc21 — within 1.5-fold, 95.5 µM
- O=C(CSc1c[nH]c2ccccc12)NCc1ccc(C(F)(F)F)cc1 — higher, > 100 µM
- COc1ccccc1CNC(=O)CSc1c[nH]c2cc(Br)ccc12 — higher, > 100 µM
- COc1ccccc1CN(C)C(=O)CSc1c[nH]c2ccccc12 — higher, > 100 µM
- COc1ccccc1CNC(=O)CSc1c[nH]c2c(Br)cccc12 — within 1.5-fold, 72.4 µM
- COc1ccccc1CNC(=O)CSc1c[nH]c2ccc(Br)cc12 — higher, > 100 µM
- O=C(CSc1c[nH]c2cccc(Br)c12)N(Cc1ccccc1)Cc1ccccc1 — 2.6-fold lower, 25.7 µM
- O=C(CSc1c[nH]c2c(Br)cccc12)N(Cc1ccccc1)Cc1ccccc1 — higher, > 100 µM
- O=C(CSc1c[nH]c2ccccc12)N(Cc1ccccc1)Cc1ccccc1 — higher, > 100 µM
- C[C@@H](NC(=O)CSc1c[nH]c2ccccc12)c1ccccc1 — higher, > 100 µM
- Cn1cc(SCC(=O)NCc2ccc(Cl)c(Cl)c2)c2ccccc21 — higher, > 100 µM
- O=C(CSc1c[nH]c2ccccc12)NCc1ccccc1 — higher, > 100 µM
- O=C(CSc1c[nH]c2c(Br)cccc12)NCc1ccc(Cl)c(Cl)c1 — higher, > 100 µM
- CCOc1ccccc1CN(OC)C(=O)CSc1c[nH]c2cccc(Br)c12 — higher, > 100 µM

tested on: not listed separately; experiment: as §3; type: cell-based, HEK-293T; details: HEK293T cells; how it was run: as §4

`CCC(CC)COC(=O)[C@H](C)N[P@](=O)(OC[C@H]1O[C@@](C#N)(c2ccc3c(N)ncnn23)[C@H](O)[C@@H]1O)Oc1ccccc1` gave a CC50 at 24 h of over 100 µM.

tested on: not listed separately; experiment: Antiviral activity against HCoV-NL63 infected in LLC-MK2 cells assessed as reduction in viral replication treated 1 hr post infection and measured after 120 hrs post infection by MTS cell proliferation colorimetric assay; type: functional, cell-based; details: Human coronavirus NL63, LLC-MK2
How it was run: (§5)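 HCT-8 cells infected with HCoV-OC43 at MOI 0.1, and LLC-MK2 cells infected with HCoV-NL63 strain Amsterdam I at MOI 0.01. Serial compound dilutions were added 1 h post-infection in 2% FBS. Incubation was 120 h at 33 °C in 5% CO2. MTS reagent was then added for 3 h at 37 °C and absorbance read at 490 nm.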

Molecule `CCOc1ccccc1CN(OC)C(=O)CSc1c[nH]c2cccc(Br)c12` has an IC50 of over 50 µM.

tested on: Human coronavirus OC43; experiment: Antiviral activity against HCoV-OC43 infected in HCT-8 cells assessed as reduction in viral replication treated 1 hr post infection and measured after 120 hrs post infection by MTS cell proliferation colorimetric assay; type: functional, cell-based; details: not given; how it was run: as §5

In the case of `CCOc1ccccc1CN(OC)C(=O)CSc1c[nH]c2cccc(Br)c12`, the Activity is reported as “Dose-Dependent Effect”.

— ChEMBL document CHEMBL4831483, “Discovery and optimization of 2-((1H-indol-3-yl)thio)-N-benzyl-acetamides as novel SARS-CoV-2 RdRp inhibitors” (Eur J Med Chem, 2021)
